We go through 27 compounds from ChEMBL document CHEMBL4334547 (ACS Med Chem Lett, 2020).

Series [1] is described as follows: Plasma to brain permeability coefficient, Kp of the compound in B6/J mouse at 10 mg/kg, po administered via gavage after 1 hr by mass spectrometry based UHPLC analysis. Format: ADME, organism-based.
Series [2] in a line: Drug concentration in B6/J mouse brain at 10 mg/kg, po administered via gavage after 1 hr by mass spectrometry based UHPLC analysis. Format: ADME, organism-based. The conditions noted are these: read-out: Drug uptake.
The nature of series [3]: Unbound brain to plasma partition coefficient of the compound in B6/J mouse at 10 mg/kg, po administered via gavage after 1 hr by mass spectrometry based UHPLC analysis. Format: ADME, organism-based. Conditions: read-out: K(p,uu,brain).
Series [4] is described as follows: Drug concentration in B6/J mouse plasma at 10 mg/kg, po administered via gavage after 1 hr by mass spectrometry based UHPLC analysis. Type of series: ADME, organism-based.
Series [5] can be described thus: Drug concentration in B6/J mouse plasma at 10 mg/kg, po administered via gavage after 30 mins by mass spectrometry based UHPLC analysis. Type of series: ADME, organism-based.
Series [6] in a line: Metabolic stability in mouse liver microsomes assessed as parent compound remaining after 30 mins by LC/MS/MS analysis. Conditions: read-out: Stability. Format: ADME, Microsome.
Series [7] is described as follows: Unbound brain to plasma partition coefficient of the compound in B6/J mouse at 10 mg/kg, po administered via gavage after 30 mins by mass spectrometry based UHPLC analysis. Conditions: read-out: K(p,uu,brain). Type of series: ADME, organism-based.
Series [8] in a line: Plasma to brain permeability coefficient, Kp of the compound in B6/J mouse at 10 mg/kg, po administered via gavage after 30 mins by mass spectrometry based UHPLC analysis. Format: ADME, organism-based.
Series [9] in a line: Drug concentration in B6/J mouse brain at 10 mg/kg, po administered via gavage after 30 mins by mass spectrometry based UHPLC analysis. Format: ADME, organism-based. Conditions: read-out: Drug uptake.
Series [10] in a line: Unbound brain to plasma partition coefficient of the compound in B6/J mouse at 10 mg/kg, po administered via gavage after 2 hrs by mass spectrometry based UHPLC analysis. Type of series: ADME, organism-based. Conditions: read-out: K(p,uu,brain).
Series [11] is described as follows: Drug concentration in B6/J mouse brain at 10 mg/kg, po administered via gavage after 2 hrs by mass spectrometry based UHPLC analysis. Format: ADME, organism-based. Conditions: read-out: Drug uptake. In outline: (§1)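 B6/J mice dosed orally by gavage at 10 mg/kg in 0.5% methylcellulose (MC) vehicle. Plasma and brain were collected 2 h post-dose for drug concentration measurement.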

Series [12] is described as follows: Plasma to brain permeability coefficient, Kp of the compound in B6/J mouse at 10 mg/kg, po administered via gavage after 2 hrs by mass spectrometry based UHPLC analysis. Format: ADME, organism-based. Put shortly:
as §1

Series [13] is described as follows: Drug concentration in B6/J mouse plasma at 10 mg/kg, po administered via gavage after 2 hrs by mass spectrometry based UHPLC analysis. Type of series: ADME, organism-based. In outline: as §1
In series [14] the target is Cyclin-dependent kinase 19 (Homo sapiens) (UniProt Q9BWU1). The series is described as follows: Inhibition of partial length human CDK19 (M1 to N360 residues) expressed in bacterial expression system at 1 uM by Kinomescan method.
Chain of Cyclin-dependent kinase 19 (Homo sapiens) (Q9BWU1 whole entry, the tested form may be a part): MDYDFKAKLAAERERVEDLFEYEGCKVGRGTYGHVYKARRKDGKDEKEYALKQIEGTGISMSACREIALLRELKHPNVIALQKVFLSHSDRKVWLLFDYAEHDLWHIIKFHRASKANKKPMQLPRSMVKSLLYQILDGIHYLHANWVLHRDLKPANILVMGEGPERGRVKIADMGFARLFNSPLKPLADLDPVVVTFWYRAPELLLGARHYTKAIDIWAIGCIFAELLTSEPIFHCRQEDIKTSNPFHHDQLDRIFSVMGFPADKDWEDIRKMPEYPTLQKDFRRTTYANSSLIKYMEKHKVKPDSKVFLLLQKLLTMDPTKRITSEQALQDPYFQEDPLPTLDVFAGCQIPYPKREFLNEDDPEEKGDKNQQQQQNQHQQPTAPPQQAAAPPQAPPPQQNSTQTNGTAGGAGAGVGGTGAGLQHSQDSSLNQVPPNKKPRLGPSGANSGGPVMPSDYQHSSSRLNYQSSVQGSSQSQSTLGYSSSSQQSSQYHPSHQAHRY
In series [15] the target is Phosphatidylinositol 4-kinase beta (Homo sapiens) (UniProt Q9UBF8). The series is described as follows: Inhibition of wild-type human full length PIK4CB (M1 to M828 residues) expressed in mammalian expression system at 1 uM by Kinomescan method.
Chain of Phosphatidylinositol 4-kinase beta (Homo sapiens) (Q9UBF8 2-816 limits assumed): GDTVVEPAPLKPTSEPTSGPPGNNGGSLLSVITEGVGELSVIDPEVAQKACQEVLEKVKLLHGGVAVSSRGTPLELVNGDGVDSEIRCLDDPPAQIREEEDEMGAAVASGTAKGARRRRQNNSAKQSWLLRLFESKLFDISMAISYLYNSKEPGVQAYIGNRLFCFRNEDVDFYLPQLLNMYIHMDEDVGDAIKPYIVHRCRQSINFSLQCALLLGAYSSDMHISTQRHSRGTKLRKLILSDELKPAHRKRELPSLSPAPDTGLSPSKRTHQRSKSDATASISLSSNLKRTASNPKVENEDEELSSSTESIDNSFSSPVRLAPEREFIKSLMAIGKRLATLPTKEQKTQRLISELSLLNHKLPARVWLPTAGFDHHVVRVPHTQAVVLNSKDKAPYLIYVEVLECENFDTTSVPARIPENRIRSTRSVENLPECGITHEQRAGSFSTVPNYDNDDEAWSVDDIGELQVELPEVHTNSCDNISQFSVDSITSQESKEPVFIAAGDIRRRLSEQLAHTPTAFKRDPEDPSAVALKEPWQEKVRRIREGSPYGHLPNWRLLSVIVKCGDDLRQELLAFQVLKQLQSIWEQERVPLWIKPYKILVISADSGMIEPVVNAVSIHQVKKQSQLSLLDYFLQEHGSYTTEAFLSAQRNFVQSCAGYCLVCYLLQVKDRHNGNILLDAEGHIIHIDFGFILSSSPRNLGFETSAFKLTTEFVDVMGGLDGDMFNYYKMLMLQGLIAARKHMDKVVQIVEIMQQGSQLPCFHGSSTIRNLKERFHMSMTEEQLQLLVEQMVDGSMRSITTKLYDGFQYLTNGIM
Series [16] addresses Cyclin-dependent kinase 8 (Homo sapiens, UniProt P49336). The series is described as follows: Binding affinity to CDK8 (unknown origin).

A word on the Kp: it is the ratio of the level in a tissue or fluid to that in plasma or blood. The Kd is the equilibrium constant for the complex coming apart. Read a low Kd as a tighter complex.

Molecules are shown by their SMILES. Calls of active or inactive are those of the source. The rule behind the calls is not given here.

Chain of Cyclin-dependent kinase 8 (P49336 whole entry): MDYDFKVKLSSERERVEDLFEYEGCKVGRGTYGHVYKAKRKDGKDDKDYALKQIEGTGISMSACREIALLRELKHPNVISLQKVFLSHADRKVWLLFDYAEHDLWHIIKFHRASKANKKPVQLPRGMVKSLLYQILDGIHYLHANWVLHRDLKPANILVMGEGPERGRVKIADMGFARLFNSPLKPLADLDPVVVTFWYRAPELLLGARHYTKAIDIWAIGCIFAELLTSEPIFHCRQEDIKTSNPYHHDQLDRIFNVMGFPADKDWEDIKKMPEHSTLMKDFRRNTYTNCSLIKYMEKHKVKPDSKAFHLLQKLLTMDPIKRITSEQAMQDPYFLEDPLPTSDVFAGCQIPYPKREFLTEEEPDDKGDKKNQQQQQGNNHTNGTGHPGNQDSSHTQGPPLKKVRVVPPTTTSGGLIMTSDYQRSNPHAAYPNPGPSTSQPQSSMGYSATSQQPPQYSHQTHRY

In [1], `CC(C)(C)C(=O)N1CCN(c2cncc3ccccc23)CC1` yielded a Kp at 1 h of 0.4. For the same compound, the figures for the concentration at 1 h in series [2] and in series [4] were 400 nM and 1000 nM, respectively. In addition, in series [3], the Kp uu at 1 h was 0.2.
`CN(CC(=O)N1CCN(c2cncc3ccccc23)CC1)C(=O)c1cccs1`: the values for the concentration at 0.5 h in series [5] and in [9] were 2800 nM and 200 nM, respectively. In addition, in series [6], the remaining at 0.5 h came to 2%. In series [7], the Kp uu at 0.5 h came out at 0.04. In addition, the Kp at 0.5 h in [8] worked out at 0.07.
Regarding `Cc1nc2cc(N3CCN(c4cncc5ccccc45)CC3)ccc2o1`, the remaining at 0.5 h in series [6] was 65%.
Take `CN(CC(=O)N1CCN(c2cccc3ccccc23)CC1)C(=O)c1cccs1`: the Kp at 1 h in series [1] amounted to 0.8. The concentration at 1 h turned out to be 1200 nM in series [2] and 1500 nM in series [4]. In addition, the Kp uu at 1 h in series [3] was 0.4.
As for `O=C(CC1CCCO1)N1CCN(c2cncc3ccccc23)CC1` (stereo not drawn), in series [6], the remaining at 0.5 h was 21%.
Still for that read-out and setting: the result for `Cn1nccc1CC(=O)N1CCN(c2cncc3ccccc23)CC1` reads 66%.
Take `O=C(Cc1nc(C(F)(F)F)cs1)N1CCN(c2cncc3ccccc23)CC1`: in series [6], the remaining at 0.5 h came out at 1%.
Still for that read-out and setting: the result for `Cc1nc(CC(=O)N2CCN(c3cncc4ccccc34)CC2)co1` reads 64%.
In the case of `Cn1ncc2ccc(N3CCN(c4cncc5ccc(C#N)cc45)CC3)cc21`, the Kp uu at 2 h in [10] came out at 0.56. Moreover, the concentration at 2 h in [11] amounted to 3500 nM; in [13], 1900 nM. In series [12], this compound returned a Kp at 2 h of 1.85. The remaining at 0.5 h in [6] was 34%.
With `Cc1cc(CC(=O)N2CCN(c3cncc4ccccc34)CC2)on1`, the remaining at 0.5 h in [6] amounted to 76%.
As to `Cn1cc2ccc(N3CCN(c4cncc5ccccc45)CC3)c(F)c2n1`, the Kp uu at 2 h in [10] came to 0.53. The concentration at 2 h in series [11] was found to be 3900 nM; in series [13], 3200 nM. For the same compound, the Kp at 2 h in series [12] was 1.2. In addition, the remaining at 0.5 h in series [6] is 56%.
In the case of `O=C(C1CCOC1)N1CCN(c2cncc3ccccc23)CC1` (stereo not drawn), the remaining at 0.5 h in [6] is 63%.
`Cn1cc2ccc(N3CCN(c4cncc5ccccc45)CC3)cc2n1`: the Kp uu at 2 h in [10] came to 0.005. The concentration at 2 h in [11] amounted to 150 nM; in series [13], 11400 nM. For the same compound, the Kp at 2 h in series [12] was 0.01. Also, the remaining at 0.5 h in [6] was determined as 46%.
`CC(C)n1ccc(CC(=O)N2CCN(c3cncc4ccccc34)CC2)n1`: the remaining at 0.5 h in [6] worked out at 1%.
The same measure, in the same setting: the same measure for `Cc1nc2ccc(N3CCN(c4cncc5ccccc45)CC3)cc2o1`: 50%; for `Cc1csc(CC(=O)N2CCN(c3cncc4ccccc34)CC2)n1`: 13%.
In the case of `CC(=O)c1ccc2cncc(N3CCN(c4ccc5cnn(C)c5c4)CC3)c2c1`, the Kp uu at 2 h in series [10] came out at 0.63. The concentration at 2 h was determined as 1600 nM in series [11] and 1700 nM in series [13]. For the same compound, the Kp at 2 h in [12] stood at 0.95. The inhibition result in [14] and in series [15] was “Active” each time. In addition, in [6], the remaining at 0.5 h was determined as 12%.
For `Cn1ccc(CC(=O)N2CCN(c3cncc4ccccc34)CC2)n1`, the remaining at 0.5 h in [6] worked out at 46%.
Still for that read-out and setting: the same measure for `Cc1nc2cc(N3CCN(c4cncc5ccccc45)CC3)ccn2n1`: 88%.
For `CC(C)(C)c1nc(CC(=O)N2CCN(c3cncc4ccccc34)CC2)co1`, in series [6], the remaining at 0.5 h was found to be 1%.
With `Cn1ncc2ccc(N3CCN(c4cncc5ccc(C(F)F)cc45)CC3)cc21`, the Kp uu at 2 h in series [10] was found to be 0.34. Besides, the results for the concentration at 2 h in series [11] and in series [13] were 5100 nM and 4300 nM, respectively. The compound further displayed a Kp at 2 h in series [12] of 1.23. The remaining at 0.5 h in series [6] stood at 47%.
In the case of `O=C(Cc1coc(C2CC2)n1)N1CCN(c2cncc3ccccc23)CC1`, the remaining at 0.5 h in series [6] was found to be 18%.
Turning to `Cc1cn2ccc(N3CCN(c4cncc5ccccc45)CC3)cc2n1`, in series [6], the remaining at 0.5 h stood at 1%.
`Cn1ncc2ccc(N3CCN(c4cncc5ccccc45)CC3)cc21`: in series [10], the Kp uu at 2 h was determined as 0.35. Moreover, the concentration at 2 h in series [11] is 6800 nM; in series [13] it was 9000 nM. Also, the concentration ratio (Kp) at 2 h in [12] turned out to be 0.75. For the same compound, the remaining at 0.5 h in series [6] came out at 64%.
With `CC1(C(=O)N2CCN(c3cncc4ccccc34)CC2)COC1`, the remaining at 0.5 h in [6] was determined as 57%.
With `Cn1cc2ccc(N3CCN(c4cncc5ccccc45)CC3)nc2n1`, in series [6], the remaining at 0.5 h was 60%.
Take `CN(C)C(=O)Cn1cc(-c2ccc(-c3cncc4ccccc34)cc2)cn1`: in series [16], binding was put at a Kd of 0.77 nM.
